Measurements taken from ChEMBL document CHEMBL1124405, “Synthesis and copper-dependent antimycoplasmal activity of 1-amino-3-(2-pyridyl)isoquinoline derivatives. 2. Amidines” (1989).
≈ marks a conversion by molar mass, not a printed value.

Tests used:
Type in all cases: functional
[1] = tested on: Mycoplasmoides gallisepticum; experiment: The anti-mycoplasmal activity was determined against Mycoplasma gallisepticum K514 with the addition of copper (40 uM CuSO4)
How it was run: (§1)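 Broth-dilution MIC in modified Adler medium at pH 8.0, with heat-inactivated horse serum, benzylpenicillin and phenol red. CuSO4 was added to a final 40 μM. Compounds were in DMSO (final 1.25%) and tested in serial 2-fold dilutions, in duplicate, up to 100 μM. Each tube (3 mL) received 1 mL of fresh culture (A660 0.22, pH 6.8) and was incubated at 37 °C for 24 h. MIC was the lowest concentration without indicator color change.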

[2] = tested on: Mycoplasmoides gallisepticum; experiment: The anti-mycoplasmal activity was determined against Mycoplasma gallisepticum K514 without the addition of copper
How it was run: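 No copper was added; the medium's copper was below 3 μM. The medium was modified Adler at pH 8.0, with horse serum, benzylpenicillin and phenol red. Compounds were in DMSO (final 1.25%) and tested in serial 2-fold duplicate dilutions up to 100 μM. Each tube held 3 mL of medium plus 1 mL of fresh culture (A660 0.22) and was incubated at 37 °C for 24 h. MIC was the lowest concentration preventing phenol red color change.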

[3] = tested on: Mycoplasmoides gallisepticum; experiment: The anti-mycoplasmal activity against Mycoplasma gallisepticum K514 with the addition of copper at 40 uM CuSO4; how it was run: as §1

Compound | MIC [1] [µM] | MIC [2] [µM] | MIC [3] [µM]
N=C(Nc1nc(-c2ccccn2)cc2ccccc12)c1ccncc1 | 0.039 (≈ 0.0127 µg/mL) | 0.39 (≈ 0.127 µg/mL) | –
Cc1cc(C(=N)Nc2nc(-c3ccccn3)cc3ccccc23)ccn1 | 0.065 (≈ 0.0221 µg/mL) | 0.39 (≈ 0.132 µg/mL) | –
N=C(Nc1nc(-c2ccccn2)cc2ccccc12)c1cccc(Cl)c1 | 0.195 (≈ 0.07 µg/mL) | 6.25 (≈ 2.24 µg/mL) | –
N=C(Nc1nc(-c2ccccn2)cc2ccccc12)c1ncccn1 | 0.0325 (≈ 0.0106 µg/mL) | 0.195 (≈ 0.0636 µg/mL) | –
COc1cccc(C(=N)Nc2nc(-c3ccccn3)cc3ccccc23)c1 | 0.078 (≈ 0.0276 µg/mL) | 1.56 (≈ 0.553 µg/mL) | –
COc1ccc(C(=N)Nc2nc(-c3ccccn3)cc3ccccc23)cc1 | 0.104 (≈ 0.0369 µg/mL) | 0.78 (≈ 0.276 µg/mL) | –
N=C(Nc1nc(-c2ccccn2)cc2ccccc12)c1ccccc1 | 0.0634 (≈ 0.0206 µg/mL) | 0.195 (≈ 0.0633 µg/mL) | –
N=C(Nc1nc(-c2ccccn2)cc2ccccc12)c1cnccn1 | 0.039 (≈ 0.0127 µg/mL) | 0.195 (≈ 0.0636 µg/mL) | –
N=C(Nc1nc(-c2ccccn2)cc2ccccc12)c1ccc(Cl)c(Cl)c1 | 0.78 (≈ 0.307 µg/mL) | > 10 | –
Cc1cccc(C(=N)Nc2nc(-c3ccccn3)cc3ccccc23)c1 | 0.0488 (≈ 0.0165 µg/mL) | 0.78 (≈ 0.264 µg/mL) | –

Next, values leading:

MIC [1] [µM] | MIC [2] [µM] | MIC [3] [µM] | Compound
0.0683 (≈ 0.0231 µg/mL) | 0.78 (≈ 0.264 µg/mL) | – | Cc1ccc(C(=N)Nc2nc(-c3ccccn3)cc3ccccc23)cc1
0.195 (≈ 0.07 µg/mL) | 6.25 (≈ 2.24 µg/mL) | – | N=C(Nc1nc(-c2ccccn2)cc2ccccc12)c1ccc(Cl)cc1
> 100 | > 100 | – | Cc1cccc2c(NC(=N)c3ccccn3)nc(-c3ccccc3)cc12
– | > 500 | 250 (≈ 49.6 µg/mL) | N=C(Nc1ccccn1)c1ccccn1
0.1 (≈ 0.0916 µg/mL) | 0.1 (≈ 0.0916 µg/mL) | – | CC[C@H]1OC(=O)C[C@@H](O)[C@H](C)[C@@H](O[C@@H]2O[C@H](C)[C@@H](O[C@H]3C[C@@](C)(O)[C@@H](O)[C@H](C)O3)[C@H](N(C)C)[C@H]2O)[C@@H](CC=O)C[C@@H](C)C(=O)/C=C/C(C)=C/[C@@H]1CO[C@@H]1O[C@H](C)[C@@H](O)[C@@H](OC)[C@H]1OC [TYLOSIN]
0.0325 (≈ 0.0106 µg/mL) | 0.39 (≈ 0.127 µg/mL) | – | N=C(Nc1nc(-c2ccccn2)cc2ccccc12)c1ccccn1
– | 452 (≈ 100 µg/mL) | 0.45 (≈ 0.0996 µg/mL) | Nc1nc(-c2ccccn2)cc2ccccc12
– | 700 | – | CUPRIC SULFATE
– | 0.195 (≈ 0.0691 µg/mL) | 0.0455 (≈ 0.0161 µg/mL) | Cc1cc(C)nc(C(=N)Nc2nc(-c3ccccn3)cc3ccccc23)n1
0.065 (≈ 0.0221 µg/mL) | 0.39 (≈ 0.132 µg/mL) | – | Cc1cccc(C(=N)Nc2nc(-c3ccccn3)cc3ccccc23)n1
